Bioassay records (PubChem BioAssay)
RanGTP-Imp inh: inhibitors of RanGTP-importin-beta interaction, primary screen, biochemical, FRET, CFP-Ran, YFP-importin-beta, homogeneous; Ran GTPase (GTP-bound) - importin-beta complex; cell-free CFP-Ran/YFP-importin-beta FRET ratio; AID 2216, 2009; inhibition, % (test concentration not listed); hit rate 1.1% among 300,000;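 active = more than half of the replicate wells show a fall in the fluorescence ratio signal beyond about 16%, limit read from the data, passing the limit was not always enough; inconclusive = exactly half of the replicate wells pass the set limit; inactive = fewer than half of replicates pass the limit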;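 also: 0% = DMSO wells and 100% = Ran loaded with GDP instead of GTP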
Hck Nef HTS: inhibitors of Nef-activated human Hck kinase, primary screen, biochemical, Z-Lyte FRET, 384-well, Hck-YEEI | Tyrosine-protein kinase HCK (Homo sapiens), P08631 | Recombinant Hck-YEEI plus Nef, Z-Lyte FRET kinase assay | inhibition, % at 20 µM | hit rate 0.68% among 220,000 | AID 463187, 2010;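 active = Hck-Nef kinase inhibition above about 50%, limit read from the data; inactive = inhibition below that limit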;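 also: 0% = DMSO with Hck plus Nef and 100% = Hck alone without Nef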
Target sequence (P08631 whole entry, looked up): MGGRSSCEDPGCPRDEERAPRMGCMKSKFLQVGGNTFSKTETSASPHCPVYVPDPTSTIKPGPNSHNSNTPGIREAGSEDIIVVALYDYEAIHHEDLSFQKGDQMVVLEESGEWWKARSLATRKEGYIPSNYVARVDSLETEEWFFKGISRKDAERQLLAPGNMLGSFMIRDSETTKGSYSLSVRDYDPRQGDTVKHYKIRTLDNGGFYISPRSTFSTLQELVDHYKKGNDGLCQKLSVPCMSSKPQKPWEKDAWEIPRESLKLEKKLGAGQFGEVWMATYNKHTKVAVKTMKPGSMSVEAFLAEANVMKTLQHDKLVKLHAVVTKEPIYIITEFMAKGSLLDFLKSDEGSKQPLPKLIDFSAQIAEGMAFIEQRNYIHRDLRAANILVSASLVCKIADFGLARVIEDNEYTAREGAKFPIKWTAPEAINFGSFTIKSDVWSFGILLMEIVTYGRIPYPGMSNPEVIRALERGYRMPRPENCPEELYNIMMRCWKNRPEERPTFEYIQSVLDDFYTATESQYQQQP
CaV13 FRET inh: Primary screen for inhibitors of IQ motif and Ca2+-dependent inactivation inhibitor domain binding in CACNA1D, Förster resonance energy transfer in living cells, … | HEK cells, CFP/YFP FRET ICDI-IQ, plate reader, 10 min; percent FRET-ratio fall versus neutral wells | inhibition, % at 12.3 µM | AID 743397 | hit rate 0.098% among 340,000;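 active = mean replicate inhibition of at least 30% and at least 1% of replicates passing that level; inconclusive = only one of the two criteria is met; inactive = neither criterion is met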;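 also: 0% = median of the neutral control wells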
Runt-CBFb FRET: inhibitors of RUNX1 Runt–CBFb binding, primary screen, biochemical, FRET, Cerulean-Runt, Venus-CBFb, uHTS; Cerulean-Runt/Venus-CBFb FRET ratio 530/480, 1 h; inhibition, % at 20 µM; hit rate 0.46% among 220,000; AID 1496, 2009;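 active = inhibition over about 50% at 20 µM in the single-dose screen, limit read from the data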;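 also: 0% = DMSO wells and 100% = excess unlabeled CBFb competitor control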
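Measured by: fluorescence energy transfer, 422 nm excitation, 530/480 nm emission; Assay system: Cerulean-Runt domain; Medium: Tris pH 7.5 buffer with BSA; Measure: loss of energy transfer signal; Controls: 5 µM unlabeled CBFb as full-inhibition high control; Incubation: protein complex preformed 1 h, compound exposure 1 h, room temperature, dark.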
Runt-SMMHC FRET: inhibitors of RUNX1 Runt–CBFb-SMMHC binding, primary screen, biochemical, FRET, Cerulean-Runt, Venus-CBFb-SMMHC, uHTS; Runt-related transcription factor 1 (Homo sapiens) + Core-binding factor subunit beta …; inhibition, % at 20 µM; Cerulean-Runt/Venus-CBFb-SMMHC FRET ratio 530/480, 1 h; hit rate 0.74% among 220,000;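 active = mean inhibition across duplicate retests at 20 µM reaching about 50%, limit read from the data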;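 also: 0% = DMSO wells and 100% = wells with excess untagged CBFb-SMMHC; inhibitors lower the FRET ratio by blocking Runt binding to CBFb-SMMHC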
* hit, by the source's call; ? = inconclusive; nt = not tested or not shown; + = active, no number. Rows were chosen to be rich in hits. Some 1.5% of all compounds tested hit in one or more screens of this group.

SMILES	RanGTP-Imp inh	Hck Nef HTS	CaV13 FRET inh	Runt-CBFb FRET	Runt-SMMHC FRET
CCOC(=O)c1sc2ncc([N+](=O)[O-])cc2c1N	7	19	-5	1	-1
COc1ccc(N=c2oc3cc(O)ccc3cc2C(=O)NCC2CCCO2)c(OC)c1 (centres undefined)	176*	22	21	11	41
CC(=O)Oc1ccc2cc(-c3ccccc3)c(=O)oc2c1	81*	3	-1	27	81*
CSC(=S)N/N=C/c1ccc(Br)cc1	2	19	-5	2	3
COc1cc2ccc(=O)oc2c(O[C@@H]2O[C@H](CO)[C@@H](O)[C@H](O)[C@H]2O)c1O	119*	nt	0	nt	nt
CNC(=O)c1cc2c(=O)n3cc(C)ccc3nc2n(C(C)C)c1=N	181*	171*	nt	11	41
COc1cccc(CNC23CC4CC(CC(C4)C2)C3)c1OCc1ccccc1	6	-13	-6	0	-2
O=C1c2cc(Br)ccc2OC2C=CC=CC12 (centres undefined)	nt	nt	-6	nt	nt
CCOC(=O)c1c(N)n(C2CC(C)(C)NC(C)(C)C2)c2nc3ccccc3nc12	?	30	nt	50	94*
COc1ccc2oc(CS(=O)c3ccccc3)c(C(=O)O)c2c1 (centres undefined)	1	nt	-1	nt	nt
Oc1ccccc1C1=NN(c2ccccc2)C(c2ccc(F)cc2)C1 (centres undefined)	-3	nt	-13	nt	nt
CN1C[C@@H]2[C@@H]3C(=O)N(C)C(=O)[C@@H]3[C@](C)(C1=O)N2C(=O)c1ccc(C(C)(C)C)cc1	nt	nt	-10	nt	nt
C=CCc1cc(/C=C/c2nc(O)c([N+](=O)[O-])c(=O)[nH]2)cc(OC)c1O	34*	32	-13	38	80*
Cc1cccc(-c2noc(CN(C)C(=O)c3ccc4c(c3)OCO4)n2)c1	0	nt	-7	nt	nt
COc1cccc(C(NC(C)=O)c2nc(-c3ccc(F)c(Cl)c3)cs2)c1 (centres undefined)	nt	nt	-4	nt	nt
N#C/C(=C\c1ccc(-c2ccc(C(=O)O)cc2)o1)C(=O)Nc1ccc(F)cc1	-25	nt	-9	nt	nt
Cc1cccc2nc(COc3ccc(Cl)c4cccnc34)cn12	0	23	-4	-2	0
O=C(NNc1cc(N2CCOCC2)nc(N2CCOCC2)n1)C12CC3CC(CC(C3)C1)C2	57*	-2	-19	-4	-1
COc1cccc(C(C(=O)NCC2CCCO2)N(C(=O)Cn2nnc3ccccc32)c2ccccc2C(C)=O)c1OC (centres undefined)	1	nt	-4	nt	nt
O=C(NCc1ccco1)c1ccc2ccccc2n1	-3	12	-3	-8	0
O=C(Oc1ccccc1Cl)C1CCN(C(=O)c2ccc(F)cc2)CC1	2	nt	-2	nt	nt
CCCc1ccc(S(=O)(=O)N2CCN(C(C)C(=O)NCc3ccccc3)CC2)cc1 (centres undefined)	nt	nt	-6	nt	nt
Cn1cc(Cl)c(C(=O)OCC(=O)Nc2ccc(S(N)(=O)=O)cc2)n1	-2	nt	-4	nt	nt
O=C1/C(=C/c2cccs2)SC(=S)N1NS(=O)(=O)c1ccccc1	-1	78*	-5	0	-4
Cc1ccc(-n2c(=O)cc(N3CCC(C)CC3)[nH]c2=O)cc1	2	2	-4	0	0
SMILES	RanGTP-Imp inh	Hck Nef HTS	CaV13 FRET inh	Runt-CBFb FRET	Runt-SMMHC FRET
NS(=O)(=O)c1cccc(NC(=O)COC(=O)Cc2ccc(S(=O)(=O)N3CCOCC3)s2)c1	nt	nt	-3	nt	nt
O=C(c1cc(COc2ccc(F)cc2F)on1)N1CCCC(c2ccccc2)C1 (centres undefined)	5	43	-7	-2	-5
COc1cccc(-c2cn3nc4c(nc3n2)CCCC4)c1	46*	9	nt	-1	3
CCN1CCCc2cc(CN(CCN3CCOCC3)C(=S)Nc3ccccc3OC)ccc21	3	-62	-2	-7	-2
Cc1ccc(-c2nn(C(C)(C)C)c3ncnc(NS(=O)(=O)c4ccc([N+](=O)[O-])cc4)c23)cc1	4	46	-4	-2	-5
Cc1cccn2c(=O)c3cc(S(=O)(=O)c4ccccc4)c(=N)n(Cc4ccco4)c3nc12	93*	31	-14	nt	nt
COc1cccc(C2C(C#N)=C(N)Oc3cc(N)ccc32)c1OC (centres undefined)	105*	-10	-3	72*	100*
Cc1ccc(C2C3CSCC=C3C(C#N)=C(N)C2(C#N)C#N)cc1 (centres undefined)	16*	-6	-9	-5	-23
COC(=O)C1=C(C)N(Cc2ccc(C)cc2)C(=O)/C1=C\c1ccc(O)c(OC)c1	-3	-1	-1	27	6
O=C(N/N=C/c1sc(=O)[nH]c1-[n+]1ccc2ccccc2c1)c1ccccc1[O-]	24*	nt	-6	nt	nt
Cc1ccc2cc3c(NC(=O)c4cccnc4)nn(C)c3nc2c1	?	-2	nt	3	12
CC(C)n1c(=S)[nH]c2scc(-c3cccs3)c2c1=O	?	98*	0	8	-12
COc1cccc(C2C=C(c3ccc(Br)s3)Nc3ncnn32)c1OC (centres undefined)	-15	-6	nt	19	63*
O=C(Nc1ccccc1F)C1CCN(S(=O)(=O)c2cccnc2)CC1	4	nt	-14	nt	nt
Cc1nc([N+](=O)[O-])c(Sc2nc3ccc([N+](=O)[O-])cc3[nH]2)n1Cc1ccccc1	-1	2	-16	115*	6
COc1ccc(/C=C(\NC(=O)c2ccccc2)C(=O)N2CCCCC2)cc1OC	2	nt	-2	nt	nt
CC(C)COC(=O)/C(C#N)=C/c1c[nH]c2ccccc12	2	2	18	24	51*
Brc1ccc(-c2ccc(/C=N/Nc3nc4ccccc4[nH]3)o2)cc1	64*	8	-5	26	63
COc1cccc(-c2c3c([nH]c(=O)c2C#N)CCc2cc(OC)ccc2-3)c1	94*	1	nt	89*	80*
Cc1ccc2nc(N3CCN(C=O)CC3)nc(-c3ccccc3)c2c1	54*	12	0	14	88*
Nc1c(C(=O)NCc2ccccc2)c2nc3ccccc3nc2n1CCCN1CCOCC1	101*	40	76*	79*	76*
N#Cc1c(N)n(-c2ccc(C(=O)O)cc2)c2nc3ccccc3nc12	50*	43	-10	92*	82*
CCOC(=O)c1cc(-c2ccccc2)sc1NC(=O)CSc1nnc(N)s1	5	15	96*	-6	-1
CCC(C)NC(=S)N1CCN(Cc2ccc3c(c2)OCO3)CC1 (centres undefined)	1	22	133*	-3	-2
